Measured values reported in ChEMBL document CHEMBL1154274, “Oligomeric formylpeptide activity on human neutrophils” (2009).
Calls of active or inactive are those of the source. The rule behind the calls is not given here.

Tests used:
[1] = Activation of cellular function of human neutrophils assessed as induction of chemotactic activity at 0.01 uM; format: functional, cell-based; conditions: Neutrophil
How it was run: (§1)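 48-well microchemotaxis chamber with peptide in the lower compartment, diluted from 10^-2 M DMSO stock into KRPG with 1 mg/mL BSA; tested 10^-12 to 10^-5 M. Filter migration was scored by the leading-front method. Chemotactic index = (migration to attractant − migration to buffer)/migration to buffer. Five experiments, duplicate.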

[2] = test system: Neutrophil; assay: Ratio of compound to fMLP-OMe potency for induction of chemotactic activity in human neutrophils; format: functional
[3] = Activation of cellular function of cytochalasin B-pretreated human neutrophils assessed as induction of superoxide anion production at 10 uM by microplate-based assay; format: functional, cell-based; conditions: Neutrophil
How it was run: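 Microplate ferricytochrome c reduction, superoxide dismutase-inhibitable, in KRPG. Wells held 4 × 10^5 neutrophils and 100 nmol cytochrome c. Cells were pre-incubated with cytochalasin B for 5 min. Peptide (10^-10 to 10^-4 M) was added at zero time at 37 °C. A550 minus A468 was converted to nmol O2− using ε 18.5 mM^-1 cm^-1. Five experiments, duplicate.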

[4] = Activation of cellular function of cytochalasin B-pretreated human neutrophils assessed as induction of lysozyme release at 1 uM after 15 mins by microplate-based assay; format: functional, cell-based; conditions: Neutrophil
How it was run: (§2)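 Neutrophils from heparinized peripheral blood of fasting healthy donors (dextran sedimentation, Ficoll-Paque, hypotonic NH4Cl lysis), resuspended in KRPG pH 7.4 with 1 mM MgCl2 and CaCl2. Pre-incubated with cytochalasin B for 15 min at 37 °C, then given peptide (final 10^-10 to 10^-4 M) for 15 min at 37 °C. After centrifugation, lysozyme was read by Micrococcus lysodeikticus lysis rate at 465 nm, as net % of Triton X-100 total. Five experiments, duplicate.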

[5] = Activation of cellular function of cytochalasin B-pretreated human neutrophils assessed as maximal induction of lysozyme release at 10 uM after 15 mins by microplate-based assay; format: functional, cell-based; conditions: Neutrophil; how it was run: as §2
[6] = Activation of cellular function of human neutrophils assessed as chemotactic index at 0.01 uM; format: functional, cell-based; conditions: Neutrophil; how it was run: as §1
[7] = Activation of cellular function of human neutrophils assessed as chemotactic index at 0.000001 to 10 uM; format: functional, cell-based; conditions: Neutrophil; how it was run: as §1

SMILES	Activity [1]	Ratio [2]	Activity [3]	Efficacy [4] [%]	Activity [5]	Ratio [6]	Ratio [7]
COC(=O)[C@H](CCCCN[C@@H](Cc1ccccc1)C(=O)N[C@@H](CC(C)C)C(=O)N[C@H](C=O)CCSC)NC(=O)[C@H](Cc1ccccc1)NC(=O)[C@H](CC(C)C)NC(=O)[C@H](CCSC)NC=O	Active	10	Active	40	Active		
COC(=O)[C@H](CCCCN[C@@H](Cc1ccccc1)C(=O)N[C@@H](CC(C)C)C(=O)N[C@H](C=O)CCSC)NC(=O)[C@H](CCCCN[C@@H](Cc1ccccc1)C(=O)N[C@@H](CC(C)C)C(=O)N[C@H](C=O)CCSC)NC(=O)[C@H](Cc1ccccc1)NC(=O)[C@H](CC(C)C)NC(=O)[C@H](CCSC)NC=O	Active	10	Active	40	Active	0.9	0.95
COC(=O)[C@H](Cc1ccccc1)NC(=O)[C@H](CC(C)C)NC(=O)[C@H](CCSC)NC=O				60		1.05	1.05
COC(=O)C[C@H](NCCCC[C@H](NC(=O)[C@H](Cc1ccccc1)NC(=O)[C@H](CC(C)C)NC(=O)[C@H](CCSC)NC=O)C(=O)OC)C(=O)N[C@@H](Cc1ccccc1)C(=O)N[C@@H](CC(C)C)C(=O)N[C@H](C=O)CCSC	Active	10	Active	20	Active	0.9	0.95
